Assay results of several laboratories.
Each line is one published result; the experiments were not run side by side.
Read-out: cell growth or viability

| SMILES | cell line | assay | setting | IC50 |
| --- | --- | --- | --- | --- |
| CCCON(Cc1ccc(C(=O)NO)cc1)C(=O)Nc1ccccc1 | HAL-01 | ATP luminescence | 72 h | 6.65 µM |
| COc1cc(/C=C/C(=O)CC(=O)/C=C/c2ccc(O)c(OC)c2)ccc1O | HUVEC | MTT | 48 h | 10.3 µg/mL |
| Nc1ccn([C@@H]2O[C@H](CO)[C@@H](O)C2(F)F)c(=O)n1 | HFF-1 | MTT |  | 14.4 µM |
| CO[C@H]1/C=C\C=C(/C)C(=O)NC2=CC(=O)C(NCCN(C)C)=C(C[C@@H](C)C[C@H](OC)[C@H](O)[C@@H](C)/C=C(\C)[C@@H]1OC(N)=O)C2=O | HUVEC | MTT |  | 0.88 µM |
| Nc1nc2sc(CCCCCc3ccc(C(=O)N[C@@H](CCC(=O)O)C(=O)O)cc3)cc2c(=O)[nH]1 | R2/PCFT4 |  | 96 h, pH 7.2 | > 1 µM |
| CC(C)C[C@H](NC(=O)[C@H](Cc1ccccc1)NC(=O)c1cnccn1)B(O)O | NCI-H2286 | ATP luminescence |  | 0.0066 µM |
| Nc1nc2sc(CCc3ccc(C(=O)N[C@@H](CCC(=O)O)C(=O)O)cc3)cc2c(=O)[nH]1 | R2/PCFT4 |  | 96 h, pH 7.2 | > 1 µM |
| CCOc1cc(-c2nc3ccc(C)cc3[nH]2)ccc1O | C26 | MTT | 48 h | 32.8 µM |
| COc1cc(Nc2nccc(-c3cnn4nc(OC)ccc34)n2)cc(C(F)(F)F)c1 | NCI-H1048 | ATP luminescence |  | 0.38 µM |
| CN1c2ccccc2C(=O)N2[C@H](C(=O)Nc3ccc(/C=C/C(=O)NO)cc3)Cc3c([nH]c4ccccc34)[C@@H]12 | HUVEC |  |  | 7.4 µM |
| Cc1ccc(-c2ccc(O)cc2)c(C(=C2C=CC(=O)C=C2)c2ccc(O)cc2)c1C#Cc1ccc(O)cc1 | HUVEC | MTT | 48 h | > 50 µM |
| Nc1nc2sc(CCCc3ccc(C(=O)N[C@@H](CCC(=O)O)C(=O)O)cc3)cc2c(=O)[nH]1 | R2/PCFT4 |  | 96 h, pH 7.2 | > 1 µM |
| COC1=C2C[C@@H](C)C[C@H](OC)[C@H](O)[C@@H](C)/C=C(\C)[C@H](OC(N)=O)[C@@H](OC)/C=C\C=C(/C)C(=O)NC(=CC1=O)C2=O | HUVEC | MTT |  | 0.041 µM |
| OCc1ccc2c(c1C#Cc1ccc(O)cc1)C(c1ccc(O)cc1)(c1ccc(O)cc1)c1cc(O)ccc1-2 | HUVEC | MTT | 48 h | > 50 µM |
